From ChEMBL document CHEMBL3865785, “Dopaminergic isoquinolines with hexahydrocyclopenta[ij]-isoquinolines as D2-like selective ligands” (Eur J Med Chem, 2016)

What was measured:
[1] = Displacement of [3H]SCH23390 from D1-like dopaminergic receptor (unknown origin) in striatal membrane measured after 1 hr by liquid scintillation counting method; assay type: cell membranes, Homo sapiens, Striatum
Method in brief: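 Striatal membranes homogenized in 50 mM Tris-HCl pH 7.4, centrifuged twice at 20000 g. Resuspended in Tris with 5 mM MgSO4, 0.5 mM EDTA, 0.02% ascorbic acid. 100 µg protein incubated 1 h at 25 °C with 0.25 nM (final) [3H]SCH 23390 plus drug. Nonspecific binding defined with 30 μM SK&F 38393. GF/B filtration, scintillation counting. Mean ± SEM, n = 3.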

[2] = Displacement of [3H]raclopride from D2-like dopaminergic receptor (unknown origin) in striatal membrane measured after 1 hr by liquid scintillation counting method; assay type: cell membranes, Homo sapiens, Striatum
Method in brief: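 Striatal membranes washed by four 20000 g centrifugations. Resuspended in Tris buffer with 120 mM NaCl, 5 mM KCl, 1 mM CaCl2, 1 mM MgCl2, 0.1% ascorbic acid. 200 µg protein incubated 1 h at 25 °C with 0.5 nM (final) [3H]raclopride plus drug. Nonspecific binding defined with 50 µM apomorphine. Filtration, scintillation counting. Mean ± SEM, n = 3.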

Homo sapiens = organism: Homo sapiens; experiment: Selectivity ratio of Ki for D1-like dopaminergic receptor (unknown origin) in striatal membranes to Ki for D2-like dopaminergic receptor (unknown origin) in striatal membranes; assay type: cell membranes
[3] = Cytotoxicity against human neutrophils assessed as reduction in cell viability at 30 uM measured after 24 hrs by MTT assay relative to control; assay type: toxicity, cell-based; conditions: neutrophil
Method in brief: (§1)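 Neutrophils isolated from healthy-donor buffy coats by Ficoll-Hypaque gradient; HUVEC from collagenase isolation, passage ≤1. Cells at 10^5 per 100 µL supplemented RPMI, incubated 24 h at 37 °C with or without compound (30 μM). MTT added (solution made at 2 mg/mL in PBS), further 3 h at 37 °C; colorimetric readout vs vehicle. Mean ± SEM, n = 3 independent experiments.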

[4] = Cytotoxicity against HUVEC assessed as reduction in cell viability at 30 uM measured after 24 hrs by MTT assay relative to control; assay type: toxicity, cell-based; conditions: human; method in brief: as §1
[5] = Induction of apoptosis in human neutrophils assessed as viable cells at 30 uM measured after 24 hrs by Annexin-V-FITC/propidium iodide staining-based flow cytometric analysis (reference value: 93.52%); assay type: cell-based, Neutrophil; conditions: read-out: Activity
[6] = Induction of apoptosis in human neutrophils assessed as early apoptotic cells at 30 uM measured after 24 hrs by Annexin-V-FITC/propidium iodide staining-based flow cytometric analysis (reference value: 1.1%); assay type: cell-based; conditions: neutrophil
[7] = Induction of apoptosis in human neutrophils assessed as late apoptotic cells at 30 uM measured after 24 hrs by Annexin-V-FITC/propidium iodide staining-based flow cytometric analysis (reference value: 0.06%); assay type: cell-based; conditions: neutrophil
[8] = Induction of apoptosis in human neutrophils assessed as necrotic cells at 30 uM measured after 24 hrs by Annexin-V-FITC/propidium iodide staining-based flow cytometric analysis (reference value: 5.33%); assay type: cell-based; conditions: neutrophil
[9] = Induction of apoptosis in HUVEC at 30 uM measured after 24 hrs by Annexin-V-FITC/propidium iodide staining-based flow cytometric analysis; assay type: cell-based; conditions: human

| Compound | Ki [1] | pKi [1] | Ki [2] | pKi [2] | Ratio Ki (Homo sapiens) | Activity [3] | Activity [4] | viability at 24 h, 30 µM [5] | Activity [6] | Activity [7] | Activity [8] | Activity [9] |
| --- | --- | --- | --- | --- | --- | --- | --- | --- | --- | --- | --- | --- |
| C=CCN1CCc2cc(OC)c(OC)cc2C1/C=C/c1ccccc1 (centres undefined) | 7.68 µM | 5.133 | 1.17 µM | 5.942 | 6.58 |  |  |  |  |  |  |  |
| CN1CCc2cc(O)c(O)c3c2C1CC3c1ccccc1 (centres undefined) |  |  |  |  |  | Non-Toxic | Non-Toxic | 94.7% | 0.15% | 3.06% | 5.05% | Non-Toxic |
| Oc1cc2c(cc1O)C(/C=C/c1ccccc1)NCC2 (centres undefined) | 9.57 µM | 5.048 | 1.42 µM | 5.869 | 6.73 |  |  |  |  |  |  |  |
| C/C=C/C1c2cc(O)c(O)cc2CCN1C (centres undefined) | 1.29 µM | 5.897 | 0.072 µM | 7.181 | 17.9 | Non-Toxic | Non-Toxic | 93.3% | 3.95% | 0.3% | 2.43% | Non-Toxic |
| Oc1cc2c3c(c1O)C(c1ccccc1)CC3NCC2 (centres undefined) |  |  |  |  |  | Non-Toxic | Non-Toxic | 95.3% | 0.08% | 0.05% | 4.53% | Non-Toxic |
| COc1cc2c(cc1OC)C(/C=C/c1ccccc1)NCC2 (centres undefined) | 4.56 µM | 5.36 | 6.18 µM | 5.244 | 0.74 |  |  |  |  |  |  |  |
| CN1CCc2cc(O)c(O)cc2C1/C=C/c1ccccc1 (centres undefined) | 3.19 µM | 5.498 | 0.057 µM | 7.264 | 55.9 | Non-Toxic | Non-Toxic | 89.7% | 3.24% | 0.12% | 6.94% | Non-Toxic |
| C=CCN1CCc2cc(OC)c(OC)cc2C1/C=C/C (centres undefined) | 37.6 µM | 4.432 | 13.8 µM | 4.86 | 2.72 |  |  |  |  |  |  |  |
| COc1cc2c(cc1OC)C(/C=C/c1ccccc1)N(C)CC2 (centres undefined) | 6.2 µM | 5.251 | 0.436 µM | 6.376 | 14.2 |  |  |  |  |  |  |  |
| C=CCN1CCc2cc(O)c(O)c3c2C1CC3c1ccccc1 (centres undefined) |  |  |  |  |  | Toxic | Non-Toxic | 89.9% | 6.86% | 0.33% | 3.03% | Non-Toxic |

Further lines, with some results ahead:

| Ki [1] | pKi [1] | Ki [2] | pKi [2] | Ratio Ki (Homo sapiens) | Compound | Activity [3] | Activity [4] | viability at 24 h, 30 µM [5] | Activity [6] | Activity [7] | Activity [8] | Activity [9] |
| --- | --- | --- | --- | --- | --- | --- | --- | --- | --- | --- | --- | --- |
| 1.71 µM | 5.766 | 0.018 µM | 7.749 | 95.2 | C=CCN1CCc2cc(O)c(O)cc2C1/C=C/C (centres undefined) | Non-Toxic | Non-Toxic | 93.5% | 0.28% | 0.11% | 0.1% | Non-Toxic |
| 18.3 µM | 4.74 | 14.7 µM | 4.833 | 1.24 | C/C=C/C1c2cc(OC)c(OC)cc2CCN1C (centres undefined) |  |  |  |  |  |  |  |
| 57.7 µM | 4.246 | 0.458 µM | 6.352 | 126 | C/C=C/C1NCCc2cc(O)c(O)cc21 (centres undefined) |  |  |  |  |  |  |  |
| 0.55 µM | 6.26 | 0.56 µM | 6.837 | 0.98 | NCCc1ccc(O)c(O)c1 [DOPAMINE] |  |  |  |  |  |  |  |
| 6.04 µM | 5.267 | 0.041 µM | 7.408 | 147 | C=CCN1CCc2cc(O)c(O)cc2C1/C=C/c1ccccc1 (centres undefined) | Non-Toxic | Non-Toxic | 93.6% | 0.15% | 0.16% | 6.11% | Non-Toxic |
| 45.6 µM | 4.347 | 8.86 µM | 5.059 | 5.15 | C/C=C/C1NCCc2cc(OC)c(OC)cc21 (centres undefined) |  |  |  |  |  |  |  |
